Test results as given in ChEMBL document CHEMBL1125821, “Pyrimido[5,4-b]indole derivatives. 1. A new class of potent and selective alpha 1 adrenoceptor ligands” (J Med Chem, 1991).

Assays:
[1] = target: T1, Alpha-1A adrenergic receptor (Rattus norvegicus, UniProt P43140); assay: Binding affinity measured for alpha-1 adrenergic receptor by displacement of [3H]prazosin from rat cortical membranes; type: cell membranes, Membrane
T1 sequence (P43140 whole entry): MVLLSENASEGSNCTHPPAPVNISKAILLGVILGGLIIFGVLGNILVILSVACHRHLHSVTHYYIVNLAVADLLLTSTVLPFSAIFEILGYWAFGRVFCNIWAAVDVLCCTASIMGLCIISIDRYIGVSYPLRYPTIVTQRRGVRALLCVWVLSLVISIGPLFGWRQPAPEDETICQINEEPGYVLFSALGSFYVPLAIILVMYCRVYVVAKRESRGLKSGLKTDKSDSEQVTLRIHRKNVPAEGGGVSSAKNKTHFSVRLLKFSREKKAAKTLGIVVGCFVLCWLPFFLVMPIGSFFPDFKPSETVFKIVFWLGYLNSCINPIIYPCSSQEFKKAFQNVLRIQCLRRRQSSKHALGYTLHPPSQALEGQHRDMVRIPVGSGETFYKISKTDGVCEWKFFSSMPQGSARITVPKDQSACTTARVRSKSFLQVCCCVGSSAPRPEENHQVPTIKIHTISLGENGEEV

[2] = target: T2, 5-hydroxytryptamine receptor 1A (Rattus norvegicus, UniProt P19327); assay: Binding affinity for 5-hydroxytryptamine 1A receptor measured by displacing [3H]8-OH-DPAT from rat cortical membranes
T2 sequence (P19327 whole entry): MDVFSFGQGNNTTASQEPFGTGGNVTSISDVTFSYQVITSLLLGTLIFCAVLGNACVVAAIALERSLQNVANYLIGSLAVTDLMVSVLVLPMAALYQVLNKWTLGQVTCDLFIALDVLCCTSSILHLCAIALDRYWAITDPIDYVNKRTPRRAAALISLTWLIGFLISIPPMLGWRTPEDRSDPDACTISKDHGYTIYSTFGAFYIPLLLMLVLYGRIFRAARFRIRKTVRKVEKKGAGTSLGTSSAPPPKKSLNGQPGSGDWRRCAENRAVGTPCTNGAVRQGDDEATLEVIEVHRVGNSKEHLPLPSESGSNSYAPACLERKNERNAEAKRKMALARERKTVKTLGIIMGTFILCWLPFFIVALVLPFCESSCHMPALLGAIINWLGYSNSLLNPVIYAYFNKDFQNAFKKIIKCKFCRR
Procedure, shortened: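 Rat hippocampus or cortex membranes; 1 nM [3H]-8-OH-DPAT; nonspecific binding set with 1 μM serotonin. Incubated with competing drug 45–60 min at 37 °C in buffer, then vacuum-filtered on glass-fiber filters and washed with ice-cold buffer. IC50 from nonlinear fit of competition curves, mean of 3–7 experiments. Ki by Cheng–Prusoff.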

[3] = target: T2, 5-hydroxytryptamine receptor 1A
[4] = target: T1, Alpha-1A adrenergic receptor; assay: Binding affinity for Alpha-1 adrenergic receptor measured by displacing [3H]prazosin from rat cortical membranes
Procedure, shortened: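 Rat cortex membranes labelled with 0.4 nM [3H]prazosin; 10 μM phentolamine defined nonspecific binding. Incubation with competing drugs 45–60 min at 37 °C, then vacuum filtration on glass-fiber filters with ice-chilled buffer wash. IC50 by nonlinear curve fitting (three to seven experiments); Ki via Cheng–Prusoff using KD 0.1 nM for [3H]prazosin.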

[5] = target: T3, Adrenergic receptor alpha-2 (Homo sapiens, UniProt P08913+P18825+P18089); assay: Binding affinity towards Alpha-2 adrenergic receptor in human platelet membranes using [3H]yohimbine; type: cell membranes
T3 sequence (P08913 whole entry): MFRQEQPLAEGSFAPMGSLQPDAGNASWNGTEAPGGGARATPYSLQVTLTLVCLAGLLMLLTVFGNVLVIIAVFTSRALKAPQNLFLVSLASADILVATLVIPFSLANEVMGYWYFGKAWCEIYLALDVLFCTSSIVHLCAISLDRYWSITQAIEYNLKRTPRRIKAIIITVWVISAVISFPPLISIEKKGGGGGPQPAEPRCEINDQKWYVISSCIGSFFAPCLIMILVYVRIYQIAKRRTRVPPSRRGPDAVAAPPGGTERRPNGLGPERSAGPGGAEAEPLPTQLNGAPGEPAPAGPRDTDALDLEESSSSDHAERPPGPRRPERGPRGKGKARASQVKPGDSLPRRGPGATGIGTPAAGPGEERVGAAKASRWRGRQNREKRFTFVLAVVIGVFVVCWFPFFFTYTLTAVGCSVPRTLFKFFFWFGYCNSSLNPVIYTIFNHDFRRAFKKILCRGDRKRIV
T3 sequence (P18825 whole entry): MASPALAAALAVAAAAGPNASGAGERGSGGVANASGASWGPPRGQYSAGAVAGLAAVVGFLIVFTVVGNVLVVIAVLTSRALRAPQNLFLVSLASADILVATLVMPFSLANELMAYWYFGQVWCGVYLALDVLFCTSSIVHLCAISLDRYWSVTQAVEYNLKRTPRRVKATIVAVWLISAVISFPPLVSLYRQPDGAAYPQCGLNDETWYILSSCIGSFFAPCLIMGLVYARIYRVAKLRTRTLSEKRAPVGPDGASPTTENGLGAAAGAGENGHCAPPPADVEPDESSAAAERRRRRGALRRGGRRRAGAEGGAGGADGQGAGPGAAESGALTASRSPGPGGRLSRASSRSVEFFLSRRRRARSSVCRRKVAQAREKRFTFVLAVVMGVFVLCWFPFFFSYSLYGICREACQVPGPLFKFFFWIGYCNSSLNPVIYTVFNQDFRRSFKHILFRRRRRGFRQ
T3 sequence (P18089 whole entry): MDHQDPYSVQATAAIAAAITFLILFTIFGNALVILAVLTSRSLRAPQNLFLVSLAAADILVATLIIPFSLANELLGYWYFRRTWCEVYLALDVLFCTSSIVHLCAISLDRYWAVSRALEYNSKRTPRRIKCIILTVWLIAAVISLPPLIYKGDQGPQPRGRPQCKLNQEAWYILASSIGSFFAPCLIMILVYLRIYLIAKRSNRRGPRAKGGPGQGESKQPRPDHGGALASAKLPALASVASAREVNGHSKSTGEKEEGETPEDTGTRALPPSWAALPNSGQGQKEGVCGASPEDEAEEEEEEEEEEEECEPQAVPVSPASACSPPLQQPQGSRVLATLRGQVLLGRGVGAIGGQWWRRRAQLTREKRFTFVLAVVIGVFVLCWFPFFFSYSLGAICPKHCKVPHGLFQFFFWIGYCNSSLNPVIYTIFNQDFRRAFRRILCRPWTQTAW
Procedure, shortened: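 Human platelet membranes, [3H]yohimbine 3.5 nM; nonspecific binding defined by 100 μM phentolamine. Competition run 45–60 min at 37 °C, stopped by rapid vacuum filtration over glass-fiber filters and ice-chilled buffer washes. IC50 by nonlinear regression, mean of three to seven experiments; converted to Ki with the Cheng–Prusoff equation.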

[6] = target: Beta-2 adrenergic receptor (Homo sapiens, UniProt P07550); assay: Binding affinity towards Beta-2 adrenergic receptor in human peripheral mononuclear leukocyte membranes using [125I]pindolol
Beta-2 adrenergic receptor, sequence (P07550 whole entry): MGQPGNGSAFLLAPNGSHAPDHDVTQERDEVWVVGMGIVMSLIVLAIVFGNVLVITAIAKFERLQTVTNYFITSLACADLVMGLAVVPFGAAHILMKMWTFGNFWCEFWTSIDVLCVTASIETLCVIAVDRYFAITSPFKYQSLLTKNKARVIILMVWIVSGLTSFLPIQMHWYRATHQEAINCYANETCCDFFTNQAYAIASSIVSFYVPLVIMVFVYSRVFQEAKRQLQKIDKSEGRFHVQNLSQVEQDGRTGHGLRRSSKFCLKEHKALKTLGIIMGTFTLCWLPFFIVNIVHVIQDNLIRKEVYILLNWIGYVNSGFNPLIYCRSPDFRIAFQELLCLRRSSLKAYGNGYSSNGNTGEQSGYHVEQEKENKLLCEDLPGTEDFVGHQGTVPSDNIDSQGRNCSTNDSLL
Procedure, shortened: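 Membranes from human peripheral blood mononuclear leukocytes bound [125I]pindolol (100 pM); 1 μM (-)-propranolol gave nonspecific binding. 45–60 min at 37 °C with or without competitors, then rapid filtration through glass-fiber filters and ice-cold buffer wash. IC50 from nonlinear fitting over three to seven experiments; Ki by Cheng–Prusoff.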

O=c1[nH]c2c([nH]c3ccccc32)c(=O)n1CCN1CCOCC1
Ki [1]: > 100000 nM

COc1ccccc1N1CCNCC1
Ki [2]: 281 nM | Ki [1]: 3510 nM

CCN(CC)CCn1c(=O)[nH]c2c([nH]c3ccccc32)c1=O
Ki [1]: > 100000 nM

Clc1ccccc1N1CCNCC1
Ki [3]: 226 nM | Ki [1]: 710 nM

O=c1[nH]c2c([nH]c3ccccc32)c(=O)n1CCN1CCN(c2ccccc2)CC1
Ki [4]: 1.8 nM | Ki [2]: > 100000 nM | Ki [5]: > 100000 nM | Ki [6]: > 100000 nM

CN(C)CCn1c(=O)[nH]c2c([nH]c3ccccc32)c1=O
Ki [1]: > 100000 nM

O=c1[nH]c2c([nH]c3ccccc32)c(=O)n1CCN1CCNCC1
Ki [4]: > 100000 nM

COc1ccccc1N1CCN(CCn2c(=O)c3c(c4ccccc4n3C)n(C)c2=O)CC1
Ki [4]: 0.32 nM | Ki [2]: 1.5 nM | Ki [5]: 2215 nM

COc1ccccc1N1CCN(CCCn2c(=O)[nH]c3c([nH]c4ccccc43)c2=O)CC1
Ki [4]: 13 nM | Ki [2]: 308 nM | Ki [5]: 55 nM | Ki [6]: 1180 nM

COc1ccc(N2CCN(CCn3c(=O)[nH]c4c([nH]c5ccccc54)c3=O)CC2)cc1
Ki [4]: > 5000 nM | Ki [2]: > 100000 nM | Ki [5]: > 100000 nM | Ki [6]: > 100000 nM

COc1ccccc1N1CCN(CCn2c(=O)[nH]c3c([nH]c4ccccc43)c2=O)CC1
Ki [4]: 0.21 nM | Ki [2]: 50 nM | Ki [5]: >= 1000 nM | Ki [6]: > 100000 nM

O=c1[nH]c2c([nH]c3ccccc32)c(=O)n1CCN1CCN(c2ccc(Cl)cc2)CC1
Ki [4]: ≥ 10000 nM | Ki [2]: > 100000 nM | Ki [5]: > 100000 nM | Ki [6]: > 100000 nM

CN(C)CCCn1c(=O)[nH]c2c([nH]c3ccccc32)c1=O
Ki [1]: > 100000 nM

CCN(CC)CCCn1c(=O)[nH]c2c([nH]c3ccccc32)c1=O
Ki [1]: > 100000 nM

O=c1[nH]c2c([nH]c3ccccc32)c(=O)n1CCN1CCCCC1
Ki [1]: > 100000 nM

CCOC(=O)N1CCN(CCn2c(=O)[nH]c3c([nH]c4ccccc43)c2=O)CC1
Ki [1]: > 100000 nM

O=c1[nH]c2c([nH]c3ccccc32)c(=O)n1CCN1CCCC1
Ki [1]: > 100000 nM

O=c1[nH]c2c([nH]c3ccccc32)c(=O)n1CCN1CCN(c2ccccc2Cl)CC1
Ki [4]: 0.53 nM | Ki [2]: > 100000 nM | Ki [5]: > 100000 nM | Ki [6]: > 100000 nM
